CSC inhib: blocks cancer stem cells; cancer stem cell-like cells viability, luminescence; inhibition, % at 7.5 µM; 300,000 compounds, 1.1% hits; AID 2717; in the data active = inhibition above about 75%; inconclusive = no clear call, values can overlap the other calls; tested in HMLE shEcad cells
Mdm2-MdmX inh: human Mdm2/MdmX binding inhibition. O15151+Q00987. SaOS-2 split-luciferase Mdm2/MdmX complementation, luminescence. inhibition, % at 8 µM. 330,000 compounds, 3% hits. AID 485346;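 active = inhibition of at least 50% at 8 µM in the primary screen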
Target sequence (O15151 whole entry, looked up): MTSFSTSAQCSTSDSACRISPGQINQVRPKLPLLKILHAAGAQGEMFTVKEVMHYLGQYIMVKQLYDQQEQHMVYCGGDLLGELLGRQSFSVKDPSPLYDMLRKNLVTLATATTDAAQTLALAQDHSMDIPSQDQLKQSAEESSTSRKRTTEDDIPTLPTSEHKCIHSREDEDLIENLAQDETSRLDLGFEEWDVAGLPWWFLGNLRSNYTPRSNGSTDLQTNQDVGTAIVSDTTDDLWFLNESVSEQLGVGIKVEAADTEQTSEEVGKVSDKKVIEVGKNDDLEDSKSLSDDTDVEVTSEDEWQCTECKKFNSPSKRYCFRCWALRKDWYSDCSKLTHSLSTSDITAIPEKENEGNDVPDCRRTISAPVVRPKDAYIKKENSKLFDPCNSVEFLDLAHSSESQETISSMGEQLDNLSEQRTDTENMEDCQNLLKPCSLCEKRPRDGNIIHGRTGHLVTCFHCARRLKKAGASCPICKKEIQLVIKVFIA
Target sequence (Q00987 whole entry, looked up): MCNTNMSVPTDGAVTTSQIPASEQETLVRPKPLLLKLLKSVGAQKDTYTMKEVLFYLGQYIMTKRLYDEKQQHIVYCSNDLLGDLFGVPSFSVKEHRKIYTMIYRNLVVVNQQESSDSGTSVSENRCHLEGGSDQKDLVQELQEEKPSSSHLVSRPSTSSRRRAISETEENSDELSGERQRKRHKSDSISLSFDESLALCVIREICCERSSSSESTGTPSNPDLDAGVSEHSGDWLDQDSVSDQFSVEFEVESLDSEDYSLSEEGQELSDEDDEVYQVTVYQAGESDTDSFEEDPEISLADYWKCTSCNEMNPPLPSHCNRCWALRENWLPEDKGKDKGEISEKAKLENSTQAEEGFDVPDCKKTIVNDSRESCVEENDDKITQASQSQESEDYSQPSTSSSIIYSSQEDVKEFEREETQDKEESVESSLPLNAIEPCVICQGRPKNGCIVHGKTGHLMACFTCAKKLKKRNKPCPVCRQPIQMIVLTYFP
T cruzi repl: blocks replication of Trypanosoma cruzi; T. cruzi beta-gal in NIH3T3, luminescence, 90 h; inhibition, % (test concentration not listed); 300,000 compounds, 1.4% hits;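 active = mean inhibition across valid replicates above about 55%, limit read from the data; inconclusive = mean below that limit but half or more replicates reach it; inactive = mean below it, under half of replicates reach it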;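 also: signal also drops with host cell toxicity which is not excluded here; 0% = plate median of DMSO wells and 100% = zero luminescence signal; higher percent means less beta-gal luminescence so fewer parasites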
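System: mouse NIH/3T3 fibroblasts infected with β-gal-expressing T. cruzi Tulahuen C4 / Input: NIH/3T3 cells, 5,000 per well / Buffer or medium: Low-serum DMEM with 2% FBS / Probe or stimulus: 5000 reporter trypomastigotes per well / Schedule: ≥90 h infection period, 3 h prior cell attachment / Measured by: GalScreen luminescence, 60 min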
Beta cell apopt: beta cell apoptosis inhibition; 300,000 compounds, 0.8% hits; INS-1E cytokine-induced death, ATP luminescence, 48 h; percent of positive-control rescue, neutral wells zero; protection from apoptosis, % (test concentration not listed);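 active = Every replicate reaches about 75%, or at least half do and their mean reaches it too, limit read from the data; inconclusive = At least half of replicates reach the limit but their mean does not; inactive = Under half of replicates reach the limit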;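 also: 0% = cytokine-treated negative control wells and 100% = positive control rescue; higher means more ATP so stronger rescue from cytokine killing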
SKKanGAS inh: inhibitors of SKKanGAS S. pyogenes growth in kanamycin (SK-promoter or general growth effect); BacTiter-Glo, 6 h; inhibition, % at 7.5 µM; 300,000 compounds, 1.3% hits;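 active = mean replicate score, as percent of positive control median, at least 50; inconclusive = mean below 50 but one replicate at or above 50; inactive = mean and every replicate below 50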;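 also: strain carries kanamycin resistance gene driven by streptokinase promoter and grows in 40 µg/ml kanamycin; loss of luminescence reflects streptokinase promoter inhibition or plain growth inhibition; 0% = median of DMSO wells and 100% = positive control at its reference dose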
L major viab: Leishmania major promastigote growth inhibition. inhibition, % at 10 µM. AID 1063. Leishmania major promastigotes, resazurin fluorescence viability. 200,000 compounds, 9% hits; in the data active = inhibition above about 50%;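 also: promastigotes grown with compound for 44 hours at 28 °C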
Numbers without * were called inactive; ? = inconclusive; nt = not tested or not shown. This is a sample that favours compounds with a hit; in the whole collection about 9.4% have one here.

SMILES	CSC inhib	Mdm2-MdmX inh	T cruzi repl	Beta cell apopt	SKKanGAS inh	L major viab
O=C(/C=C/c1cccs1)NC(=S)NNC(=O)Cc1cccs1	34	26	-5	4	68*	64*
CCC(=O)Nc1nc2ccccc2n1CCN1CCOCC1	-19	5	-2	nt	-3	-4
Cc1ccc(OC(C)C(=O)Nc2ccc(C)c(S(=O)(=O)Nc3ccc(C)cc3C)c2)cc1 (stereo not given)	25	33	17	1	28	67*
O=C(C1CCN(S(=O)(=O)c2cccc3nsnc23)CC1)N1CCc2ccccc21	-9	26	-1	-3	10	87*
Cc1ccc(-c2nnc(Nc3ccc4c(c3)nc(C)n4C)c3ccccc23)cc1	4	19	30	9	6	101*
C=CCn1c(N)c(C(=O)OCCC)c2nc3ccccc3nc21	2	6	9	-2	2	100*
CCOC(=O)/C=C/c1ccc2c(c1)S(=O)(=O)N(c1cccc(OC)c1)[C@H]2CC(=O)OCC	-14	-24	27	1	-2	nt
O=C(COC(=O)c1cc(Cl)ccc1O)c1ccc2c(c1)OCO2	-14	11	-5	-1	2	nt
CCOC(=O)C1=C(c2ccccc2)Nc2ncnn2C1c1cc(OC)cc(OC)c1OC (stereo not given)	-5	-10	52	3	7	92*
C/C(=N\NC(=O)OC(C)(C)C)c1ccccc1Br	-2	-25	-23	6	1	0
COc1ccc(CCC(=O)NC2CCC(C)CC2)cc1 (stereo not given)	-14	-3	-13	0	1	nt
Cc1ccc(S(=O)(=O)Nc2ccccc2N2CCCCC2)cc1	-5	45	nt	3	nt	nt
COc1ccc(-c2sc3ccc(OC)cc3c2-c2ccc(OCCN3CCOCC3)cc2)cc1	nt	46	nt	nt	nt	nt
O=C(c1sc2cccc(F)c2c1Cl)N1CCN(c2ncccn2)CC1	0	31	18	3	5	77*
Cc1ccc(S(=O)(=O)N(C)c2ccc3sc(C)nc3c2)cc1	-13	47	11	3	4	-5
C=CCn1c(NCc2ccc3c(c2)OCO3)nc2ccccc21	nt	0	nt	4	nt	98*
Cc1cccc(OCC(=O)N2CCC(N3CCOCC3)CC2)c1	-3	12	-14	-5	-2	92*
CN1/C(=C/C(=S)NC(=O)C2(C)CC2(Cl)Cl)C(C)(C)c2ccccc21 (stereo not given)	9	35	55*	49	28	51*
CC(=O)NCc1ccc(C(=O)CCl)s1	21	24	56*	-57	-8	100*
O=C(CSC1=NNC(c2ccccn2)S1)Nc1ccc(C(F)(F)F)cc1 (stereo not given)	93*	-5	18	9	48	nt
Brc1cccc(OCCCN2CCCCCC2)c1	27	6	12	-2	6	96*
CC(C)(C(=O)Nc1nccs1)c1ccccc1	-2	-7	9	-5	-3	8
CCc1ccccc1NC(=O)c1ccc([N+](=O)[O-])s1	15	28	60*	21	0	100*
CCCc1cc2c(=O)c(-c3ccc4c(c3)OCCO4)coc2cc1OS(C)(=O)=O	52	-70	46	13	35	76*
Cc1cc(-c2n[nH]c(=S)n2/N=C/c2ccc(Cl)c([N+](=O)[O-])c2)n[nH]1	-2	-31	2	4	7	0
SMILES	CSC inhib	Mdm2-MdmX inh	T cruzi repl	Beta cell apopt	SKKanGAS inh	L major viab
CCC(=O)N1CCc2cc(Br)cc(S(=O)(=O)NCCN3CCCCC3C)c21 (stereo not given)	-17	11	-6	2	-3	92*
O=C(Nc1ccccc1Cl)N(Cc1nc2ccccc2c(=O)[nH]1)Cc1cccs1	-6	8	6	8	-4	44
CC(C)Oc1cccc(C(=O)C2CCCN(Cc3ccc4nonc4c3)C2)c1 (stereo not given)	37	-31	51	1	0	83*
OCCC1CN(Cc2cccnc2)CCN1CCc1ccccc1 (stereo not given)	nt	-41	15	nt	-3	9
O=C(CCCCCBr)N1CCC(CC2CC(c3cccc(Br)c3)=NO2)(C(=O)NCC2CCCCC2)CC1 (stereo not given)	-16	5	27	6	8	nt
Cc1ccccc1NC(=O)CN1C(=O)S/C(=C/c2cccnc2)C1=O	7	-9	-4	-5	2	nt
Cn1ccnc1C1CCCCN1Cc1nc(Cc2cccc(C(F)(F)F)c2)no1 (stereo not given)	2	2	-4	-1	1	66*
CCSC1=N/C(=C\C=C2/Oc3ccccc3N2CC)C(=O)S1	-24	2	0	5	-6	nt
COc1cccc(C(c2nnnn2CC2CCCO2)N2CCN(C(=O)c3ccco3)CC2)c1OC (stereo not given)	-5	28	-1	-7	-5	-1
COCCn1c(SCC(=O)Nc2ccc(C)cc2C)nc2c(oc3ccccc32)c1=O	10	18	4	-5	-1	54*
CC(C)OCC(O)CN1CCN(CC(O)COc2ccc3c(c2)OCO3)CC1 (stereo not given)	-3	6	-4	nt	4	-5
CCOC(=O)c1sc2nc(CC(=O)OC)nc(N3CCN(c4ccccn4)CC3)c2c1C	9	2	19	12	34	24
CCOc1ccc(NC(=O)c2cc3cc4ccc(OC)cc4nc3o2)cc1	0	42	19	2	1	100*
COC(=O)c1ccc(-c2nc(CN3CCN(Cc4cccc(C)c4)CC3)c(C)o2)cc1	-5	19	57*	-7	2	nt
O=C(NC(=S)Nc1cccnc1)c1cccc(Br)c1	0	18	-9	-3	0	nt
CN(C)CCNc1c2c(nc3ccccc13)CCC2	11	17	52	6	3	nt
CC(=O)NCCC(=O)Nc1sc2c(c1-c1nc3ccccc3[nH]1)CCCC2	-20	20	-2	10	9	98*
Cc1[nH]c(=O)[nH]c(=O)c1N1CCOCC1	-14	-19	-8	-2	5	nt
C/C(N)=C(/C#N)C(=O)CSc1nc2scc(-c3ccc(F)cc3)c2c(=O)n1C	10	32	1	3	70*	-8
O=C(Cc1cccs1)NCc1cccc(F)c1	nt	-4	-15	-4	3	-1
CCOC(=O)c1nc(NCc2ccccc2)c2ccccc2n1	1	13	12	4	1	52*
CC(C)(C)NS(=O)(=O)c1ccc2nc(NC(=O)Cc3cccs3)sc2c1	35	45	7	nt	-16	95*
CCOC(=O)c1c(NC(=O)C2=C(C)NC(=S)NC2c2ccccc2C(F)(F)F)sc(C)c1C (stereo not given)	24	26	62*	4	20	23

Screening results: PubChem BioAssay, several laboratories
